Data: PMC7534582 (Cancer cell, 2019)

Tests used:
Assay type in all cases: cell-based, human
[1] = tested on: SIRT3 depleted HBL1 cells; experiment: Rescue of proliferation arrest caused by SIRT3 depletion; settings: HBL1, Figure S5D
[2] = tested on: DLBCL cells with SIRT3 shRNA; experiment: Rescue of autophagy; settings: DMKG 4 mM for 3-4 hr
In short: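 DLBCL cells carrying SIRT3 or control shRNA were incubated with test compound (4 mM) for 3-4 hr, then collected for Western blot with LC3 and SIRT3 antibodies. Detection used a peroxidase-conjugated secondary antibody and enhanced chemiluminescence. LC3II/LC3I ratios were obtained by densitometry and normalized to control cells.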

[3] = tested on: SIRT3 depleted Karpas 422 cells; experiment: Rescue of proliferation arrest caused by SIRT3 depletion; settings: Karpas 422, 4-day exposure
In short: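 Karpas 422 cells were infected with YFP-carrying lentivirus bearing SIRT3 or control shRNA and exposed for 4 days to test compounds, alone or combined. Viable YFP+ (transduced) and YFP− (non-transduced) populations were quantified by flow cytometry. Abundance was normalized to the first time point.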

[4] = tested on: SIRT3 depleted OCI-LY1 cells; experiment: Rescue of proliferation arrest caused by SIRT3 depletion; settings: OCI-LY1, Figure S5C

COC(=O)C(C)=O [MP, methyl-pyruvate]
Rescue of proliferation arrest caused by SIRT3 depletion [1]: required both DMKG and MP

COC(=O)CCC(=O)C(=O)OC [DMKG, dimethyl-αKG]
Rescue of LC3II/LC3I ratios (autophagy) after SIRT3 depletion [2]: rescued LC3II/LC3I ratios
Rescue of proliferation arrest caused by SIRT3 depletion [3]: DMKG alone rescued
Rescue of proliferation arrest caused by SIRT3 depletion [4]: DMKG alone rescued
Rescue of proliferation arrest caused by SIRT3 depletion [1]: required both DMKG and MP
